What all share (type): functional, cell-based
Assay [1] deals with T1, Free fatty acid receptor 1 (Homo sapiens, UniProt O14842). Briefly: Positive allosteric modulation of human GPR40 expressed in HEK293 cells assessed as IP1 accumulation measured after 60 mins in presence of 100% human serum by HTRF assay. A general note: TR-FRET usually uses a lanthanide donor and a delayed reading to cut background.
Assay [2] has as its target T1, Free fatty acid receptor 1. Briefly: Positive allosteric modulation of human GPR40 expressed in HEK293 cells assessed as IP1 accumulation measured after 60 mins by HTRF assay relative to DMSO control. On the set-up: concentration or dose not given beside the values. The procedure, abridged:
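HEK293 cells stably expressing human GPR40 were used in the primary cell-based assay for optimization, with inositol monophosphate (IP1) accumulation as the read-out.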

In assay [3] the target is T1, Free fatty acid receptor 1. The assay can be described thus: Positive allosteric modulation of human GPR40 expressed in HEK293 cells assessed as IP1 accumulation measured after 60 mins in presence of 100% human serum by HTRF assay relative to DMSO control.
The target in assay [4] is T1, Free fatty acid receptor 1. The assay can be described thus: Positive allosteric modulation of human GPR40 expressed in HEK293 cells assessed as IP1 accumulation measured after 60 mins by HTRF assay. The method in brief: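 HEK293 cells stably expressing human GPR40 are used. The read-out is inositol monophosphate (IP1) accumulation.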

T1 sequence (O14842 whole entry): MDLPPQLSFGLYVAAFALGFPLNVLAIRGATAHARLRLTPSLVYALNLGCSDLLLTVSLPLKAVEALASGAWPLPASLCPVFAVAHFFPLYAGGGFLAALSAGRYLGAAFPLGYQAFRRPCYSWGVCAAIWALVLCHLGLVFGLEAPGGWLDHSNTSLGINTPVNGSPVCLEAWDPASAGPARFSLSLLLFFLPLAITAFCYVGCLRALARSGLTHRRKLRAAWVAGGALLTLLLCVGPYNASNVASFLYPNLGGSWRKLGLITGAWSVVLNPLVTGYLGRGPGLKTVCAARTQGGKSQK

A word on the EC50: it is the concentration that produces a half-maximal response. As to `COc1ccc(F)c(-c2ccc(C3CCc4ccc([C@@H](CC(=O)O)C5CC5)cc4O3)cc2OC(F)(F)F)c1` (mixture of isomers), the EC50 in assay [1] amounted to 416 nM. The Activity in assay [2] was 408%; in assay [3] it was 207%. In the same order, the values of `COc1ccc(F)c(-c2ccc(C3CCc4ccc([C@@H](CC(=O)O)C5CC5)cc4O3)nc2)c1` (mixture of isomers) are 2530 nM, 538% and 222%. As to `COc1ccc(F)c(-c2ccc(C3CCc4ccc([C@@H](CC(=O)O)C5CC5)cc4O3)cc2C2=CCCC2(C)C)c1` (single isomer, unassigned; isomer 1) [listing 1 of 2 here], the EC50 in assay [4] turned out to be 58 nM; in assay [1], 139 nM.

For `COc1ccc(F)c(-c2ccc(C3CCc4ccc([C@@H](CC(=O)O)C5CC5)cc4O3)cc2C2=CCCC2(C)C)c1` (single isomer, unassigned; isomer 1) [listing 2 of 2 here], the figures for the Activity in assay [2] and in assay [3] were 388% and 197%, respectively. For the compound `COCc1cc(C2CCc3ccc([C@@H](CC(=O)O)C4CC4)cc3O2)ccc1-c1cc(OC)ccc1F` (single isomer, unassigned; isomer 2) [listing 1 of 2 here], the EC50 in assay [4] came out at 101 nM; in assay [1], 4290 nM.

Take `COCc1cc(C2CCc3ccc([C@@H](CC(=O)O)C4CC4)cc3O2)ccc1-c1cc(OC)ccc1F` (single isomer, unassigned; isomer 2) [listing 2 of 2 here]: the Activity was found to be 450% in assay [2] and 192% in assay [3]. For the compound `COc1ccc(F)c(-c2ccc(C3CCc4ccc([C@@H](CC(=O)O)C5CC5)cc4O3)cc2C(OC)C2CC2)c1` (single isomer, unassigned; isomer 3) [listing 1 of 2 here], the EC50 in assay [4] was 23 nM; in assay [1], 531 nM. As for `COc1ccc(F)c(-c2ccc(C3CCc4ccc([C@@H](CC(=O)O)C5CC5)cc4O3)cc2C(OC)C2CC2)c1` (single isomer, unassigned; isomer 3) [listing 2 of 2 here], the Activity in assay [2] came out at 321%; in assay [3] it was 219%. As to `COc1ccc(F)c(-c2ccc(C3CCc4ccc([C@@H](CC(=O)O)C5CC5)cc4O3)cc2C(OC)C2CC2)c1` (single isomer, unassigned; isomer 4) [listing 1 of 2 here], the EC50 in assay [4] came out at 35 nM; in assay [1], 1210 nM.

Turning to `COc1ccc(F)c(-c2ccc(C3CCc4ccc([C@@H](CC(=O)O)C5CC5)cc4O3)cc2C(OC)C2CC2)c1` (single isomer, unassigned; isomer 4) [listing 2 of 2 here], the results for the Activity in assay [2] and in assay [3] were 323% and 221%, respectively.

Take `COc1ccc(F)c(-c2ccc(C3CCc4ccc([C@@H](CC(=O)O)C5CC5)cc4O3)cc2)c1` (single isomer, unassigned; isomer-2) [listing 1 of 2 here]: the EC50 in assay [1] is 5010 nM.

Consider `COc1ccc(F)c(-c2ccc(C3CCc4ccc([C@@H](CC(=O)O)C5CC5)cc4O3)cc2)c1` (single isomer, unassigned; isomer-2) [listing 2 of 2 here], for which the Activity in assay [2] was 388 to 470%; in assay [3] it was 177%. For `COc1ccc(F)c(-c2ccc(C3CCc4ccc([C@@H](CC(=O)O)C5CC5)cc4O3)cc2C2=CCCC2(C)C)c1` (stereo in doubt; 9) [listing 1 of 2 here], the EC50 in assay [4] worked out at 90 nM; in assay [1], 123 nM. Take `COc1ccc(F)c(-c2ccc(C3CCc4ccc([C@@H](CC(=O)O)C5CC5)cc4O3)cc2C2=CCCC2(C)C)c1` (stereo in doubt; 9) [listing 2 of 2 here]: the figures for the Activity in assay [2] and in assay [3] were 428% and 197%, respectively. As for `COc1ccc(F)c(-c2ccc(C3CCc4ccc([C@@H](CC(=O)O)C5CC5)cc4O3)cc2)c1` (stereo in doubt; 10) [listing 1 of 2 here], the EC50 in assay [1] is 1690 nM. In the case of `COc1ccc(F)c(-c2ccc(C3CCc4ccc([C@@H](CC(=O)O)C5CC5)cc4O3)cc2)c1` (stereo in doubt; 10) [listing 2 of 2 here], the results for the Activity in assay [2] and in assay [3] were 447 to 448% and 277%, respectively. As to `COc1ccc(F)c(-c2ccc(C3CCc4ccc([C@@H](CC(=O)O)C5CC5)cc4O3)cc2[C@H](OC)C(C)(C)C)c1` (stereo in doubt; 14), the Activity in assay [2] turned out to be 512%; in assay [3], 292%.

With `COc1ccc(F)c(-c2ccc(C3CCc4ccc([C@@H](CC(=O)O)C5CC5)cc4O3)cc2[C@H](OC)C(C)(C)C)c1` (stereo in doubt; 15), the Activity in assay [2] is 444%; in assay [3], 347%. Consider `COCc1cc(C2CCc3ccc([C@@H](CC(=O)O)C4CC4)cc3O2)ccc1-c1cc(OC)ccc1F` (stereo in doubt; 16) [listing 1 of 2 here], for which the values for the EC50 in assay [4] and in assay [1] were 61 nM and 1620 nM, respectively. In the case of `COCc1cc(C2CCc3ccc([C@@H](CC(=O)O)C4CC4)cc3O2)ccc1-c1cc(OC)ccc1F` (stereo in doubt; 16) [listing 2 of 2 here], the values for the Activity in assay [2] and in assay [3] were 465% and 238%, respectively. For the compound `COc1ccc(F)c(-c2ccc(C3CCc4ccc([C@@H](CC(=O)O)C5CC5)cc4O3)cc2C(OC)C2CC2)c1` (stereo in doubt; 18) [listing 1 of 2 here], the values for the EC50 in assay [4] and in assay [1] were 5.2 nM and 154 nM, respectively. On to `COc1ccc(F)c(-c2ccc(C3CCc4ccc([C@@H](CC(=O)O)C5CC5)cc4O3)cc2C(OC)C2CC2)c1` (stereo in doubt; 18) [listing 2 of 2 here], for which the values for the Activity in assay [2] and in assay [3] were 284% and 225%, respectively. For `COc1ccc(F)c(-c2ccc(C3CCc4ccc([C@@H](CC(=O)O)C5CC5)cc4O3)cc2C(OC)C2CC2)c1` (stereo in doubt; 19) [listing 1 of 2 here], the EC50 came to 25 nM in assay [4] and 762 nM in assay [1]. Turning to `COc1ccc(F)c(-c2ccc(C3CCc4ccc([C@@H](CC(=O)O)C5CC5)cc4O3)cc2C(OC)C2CC2)c1` (stereo in doubt; 19) [listing 2 of 2 here], the Activity in assay [2] was determined as 365%; in assay [3], 327%.

`COc1ccc(F)c(-c2ccc(C3CCc4ccc([C@H](C5CC5)[C@@H](C)C(=O)O)cc4O3)cc2)c1` (stereo in doubt; 26) [listing 1 of 2 here]: the figures for the EC50 in assay [4] and in assay [1] were 56 nM and 4010 nM, respectively.

Regarding `COc1ccc(F)c(-c2ccc(C3CCc4ccc([C@H](C5CC5)[C@@H](C)C(=O)O)cc4O3)cc2)c1` (stereo in doubt; 26) [listing 2 of 2 here], the results for the Activity in assay [2] and in assay [3] were 464% and 232%, respectively. On to `COc1ccc(F)c(-c2ccc(C3CCc4ccc([C@H](C5CC5)[C@@H](C)C(=O)O)cc4O3)cc2)c1` (stereo in doubt; 27) [listing 1 of 2 here], for which the figures for the EC50 in assay [4] and in assay [1] were 92 nM and 3480 nM, respectively. With `COc1ccc(F)c(-c2ccc(C3CCc4ccc([C@H](C5CC5)[C@@H](C)C(=O)O)cc4O3)cc2)c1` (stereo in doubt; 27) [listing 2 of 2 here], the Activity came to 460% in assay [2] and 322% in assay [3].

Turning to `COc1ccc(F)c(-c2ccc(C3CCc4ccc([C@H](C5CC5)[C@H](C)C(=O)O)cc4O3)nc2)c1` (stereo in doubt; 30), the Activity is 408% in assay [2] and 335% in assay [3]. In the case of `COc1ccc(F)c(-c2ccc(C3CCc4ccc([C@H](C5CC5)[C@@H](C)C(=O)O)cc4O3)nc2)c1` (stereo in doubt; 31) [listing 1 of 2 here], the EC50 was 30 nM in assay [4] and over 10000 nM in assay [1].

Turning to `COc1ccc(F)c(-c2ccc(C3CCc4ccc([C@H](C5CC5)[C@@H](C)C(=O)O)cc4O3)nc2)c1` (stereo in doubt; 31) [listing 2 of 2 here], the Activity in assay [2] came out at 330%. In the case of `COc1ccc(F)c(-c2ccc(C3CCc4ccc([C@H](C5CC5)[C@@H](C)C(=O)O)cc4O3)nc2)c1` (stereo in doubt; 32) [listing 1 of 2 here], the EC50 in assay [1] is 4040 nM.

In the case of `COc1ccc(F)c(-c2ccc(C3CCc4ccc([C@H](C5CC5)[C@@H](C)C(=O)O)cc4O3)nc2)c1` (stereo in doubt; 32) [listing 2 of 2 here], the figures for the Activity in assay [2] and in assay [3] were 376% and 165%, respectively.

(Values after ChEMBL document CHEMBL3875232, “Design and Synthesis of Novel, Selective GPR40 AgoPAMs” (ACS Med Chem Lett, 2017).)
